KCNQ1 act – potentiates or activates the human KCNQ1 potassium channel | P51787 | CHO-K1 KCNQ1, thallium flux FluxOR fluorescence; hits give high values | B-score at 10 µM | 0.35% of 310,000 active;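 active = fluorescence ratio B-score, a plate-corrected score, at least three library SD, with initial intensity B-score within 5 SD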
Target sequence (P51787 whole entry, looked up): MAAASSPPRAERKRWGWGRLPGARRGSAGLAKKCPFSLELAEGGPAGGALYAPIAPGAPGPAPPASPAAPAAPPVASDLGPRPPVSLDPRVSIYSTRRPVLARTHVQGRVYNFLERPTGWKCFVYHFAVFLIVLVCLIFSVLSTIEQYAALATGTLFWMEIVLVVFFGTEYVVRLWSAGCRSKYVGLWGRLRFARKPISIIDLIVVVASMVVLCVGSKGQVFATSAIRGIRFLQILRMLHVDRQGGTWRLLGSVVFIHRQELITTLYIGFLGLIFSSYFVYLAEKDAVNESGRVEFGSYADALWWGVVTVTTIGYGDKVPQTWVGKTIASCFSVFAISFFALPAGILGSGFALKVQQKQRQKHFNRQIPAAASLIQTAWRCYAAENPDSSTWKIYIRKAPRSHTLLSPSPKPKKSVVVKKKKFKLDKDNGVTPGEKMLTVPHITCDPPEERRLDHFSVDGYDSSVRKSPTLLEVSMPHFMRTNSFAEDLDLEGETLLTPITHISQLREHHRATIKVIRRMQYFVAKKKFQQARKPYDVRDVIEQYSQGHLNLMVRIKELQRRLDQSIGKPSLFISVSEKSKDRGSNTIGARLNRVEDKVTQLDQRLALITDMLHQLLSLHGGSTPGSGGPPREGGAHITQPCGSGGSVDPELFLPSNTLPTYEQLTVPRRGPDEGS
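System: Stable KCNQ1 CHO-K1 line | Incubation: 90 min dye loading and 20 min compound exposure, both at room temperature | Measure: Ratio B score | Medium: Assay buffer for compound exposure, DMSO matched across wells | Compound dosing: Single-concentration screen | Probe or stimulus: K+/Tl+ depolarizing stimulus | Measured by: Kinetic FluxOR fluorescence, 10 s baseline plus 110 s post-stimulus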
KCNK3 block – human KCNK3 channel inhibition, primary screen; O14649; CHO-KCNK3 thallium flux, FluxOR fluorescence; hits give low values; B-score at 10 µM; 0.84% of 340,000 active; AID 602410;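 active = B-score under library mean minus 4 SD, starting fluorescence ratio at most library mean plus 5 SD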;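 note: more negative B-score means stronger inhibition of thallium flux through KCNK3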
KCNQ1 inh – inhibitors of human KCNQ1 potassium channel; P51787; CHO-K1 KCNQ1, FluxOR thallium flux fluorescence; hits give high values; B-score at 10 µM; 1.3% of 310,000 active; AID 2642;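 active = compounds whose thallium flux B-score, printed positive for inhibition, exceeds three library SD while starting fluorescence stays within three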;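 note: channel opened by potassium depolarization with thallium stimulus after 20 min compound exposure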
KCNK9 block – inhibitors of human KCNK9 two-pore domain potassium channel | Q9NPC2 | HEK293 KCNK9, FluxOR thallium flux fluorescence; hits give low values | B-score at 10 µM | 1.2% of 310,000 active | AID 488922;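 active = ratio B-score over 3 SD below the library mean, with starting fluorescence within 5 SD of its mean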;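 note: negative B-score means less thallium flux so channel inhibition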
hERG rescue – shields human hERG channel from block by proarrhythmic agents; Q12809; CHO-hERG, FluxOR thallium flux, dofetilide IC70 present; activation (rescue from dofetilide block), less the hit threshold, % at 10 µM; 0.51% of 310,000 active; AID 1511;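 active = activation above the mean of controls blocked by dofetilide plus 5 SD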;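 note: thallium influx through hERG after potassium depolarization seen as dye fluorescence rise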
Kir21 inh – Kir2.1 (mouse) channel inhibition | AID 1672 | P35561 | HEK293-Kir2.1, FluxOR thallium flux fluorescence; hits give low values | 0.85% of 310,000 active | B-score at 10 µM;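 active = fluorescence ratio B-score at or below minus 3 SD of library scores, with starting-brightness B-score within 2 SD, cut at about -4.2 in these data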;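 note: channel flux triggered by added potassium and thallium sulfate stimulus; B-score of peak minus minimum fluorescence over baseline after thallium stimulus; more negative B-score means stronger Kir2.1 block with less thallium influx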
KCNK3 confirm – confirmation of human KCNK3 two-pore domain potassium channel inhibitors. shares compounds with KCNK3 block. CHO-KCNK3 thallium flux, FluxOR fluorescence; 0% buffer, 100% carvedilol maximal block. ratio percent of control, % at 10 µM. 99% of 2,400 active. AID 651638;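 active = ratio percent of control, averaged over triplicates, above buffer control mean plus 5 SD, cut at about 64% in these data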;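 note: ratio is the fluorescence rise from min to max over baseline after thallium stimulus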
KCNK3 noninduced – counter-screen for KCNK3 inhibitors: effect in non-induced cells; shares compounds with KCNK3 block; non-induced KCNK3 parental cells, FluxOR thallium flux; hits give low values; thallium flux ratio (lower = more inhibition) at 10 µM; 40% of 2,400 active; AID 651747;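 active = thallium flux ratio, averaged over three wells, more than 5 SD below the buffer control mean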;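 note: host cells are CHO cells without KCNK3 induction; ratio is peak minus trough fluorescence over baseline then normalized to buffer controls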
* marks the source's active call; other numbers are inactive results. Only some compounds are listed: those with a hit (about 3.8% of all), similar ones and a draw of the others.

How did O=C(Nc1cccc(NC(=O)c2ccccc2)n1)c1ccccc1 do in these assays?
KCNQ1 act: inactive; KCNK3 block: -10*; KCNQ1 inh: inactive; KCNK9 block: inactive; hERG rescue: -5; Kir21 inh: 1.3; KCNK3 confirm: 97*; KCNK3 noninduced: inactive

What do the screens show for `COc1ccc(C)cc1NC(=O)CSc1nc2ccccc2nc1N1CCCC1`?
KCNQ1 act: inactive; KCNK3 block: inactive; KCNQ1 inh: inactive; KCNK9 block: inactive; hERG rescue: -12; Kir21 inh: 0.98

What do the screens show for `Cc1nc(SC2CC(=O)N(c3cc(Cl)cc(Cl)c3)C2=O)nc2c1CCCC2` (centres undefined)?
KCNQ1 act: inactive; KCNK3 block: -9.8*; KCNQ1 inh: inactive; KCNK9 block: inactive; hERG rescue: 3; Kir21 inh: -1.5; KCNK3 confirm: 105*; KCNK3 noninduced: 0.16*

How did Cc1ccc(C)c(Nc2cc(C(=O)NCc3cccnc3)c3ccccc3n2)c1 do in these assays?
KCNQ1 act: inactive; KCNK3 block: -8.9*; KCNQ1 inh: inactive; KCNK9 block: -7.9*; hERG rescue: -16; Kir21 inh: -0.85; KCNK3 confirm: 87*; KCNK3 noninduced: inactive

What do the screens show for `CCOCCCNC(=O)/C(C#N)=C/c1ccc(Cl)c([N+](=O)[O-])c1`?
KCNQ1 act: inactive; KCNK3 block: -9.1*; KCNQ1 inh: inactive; KCNK9 block: inactive; hERG rescue: -22; Kir21 inh: 0.92; KCNK3 confirm: 122*; KCNK3 noninduced: 0.12*

Results for Cc1cccc2c1-c1sc(C(=O)N3CCc4ccccc4C3)cc1CO2 ?
KCNQ1 act: inactive; KCNK3 block: -8.7*; KCNQ1 inh: inactive; KCNK9 block: inactive; hERG rescue: -7; Kir21 inh: 0.57; KCNK3 confirm: 87*; KCNK3 noninduced: 0.14*

What do the screens show for `O=[N+]([O-])c1cnc(Nc2ccccc2)nc1Nc1ccccc1`?
KCNQ1 act: inactive; KCNK3 block: inactive; KCNQ1 inh: inactive; KCNK9 block: inactive; hERG rescue: -2; Kir21 inh: 1.8

What do the screens show for `COc1ccc(N2CC(NC(=O)N3CCN(C(=O)c4ccco4)CC3)CC2=O)cc1OC` (centres undefined)?
KCNQ1 act: inactive; KCNK3 block: inactive; KCNQ1 inh: inactive; KCNK9 block: inactive; hERG rescue: -9; Kir21 inh: 0.12

What do the screens show for `CN(C(=S)Nc1ccc(F)cc1)C(c1ccccc1)c1ccccc1`?
KCNQ1 act: inactive; KCNK3 block: -11*; KCNQ1 inh: inactive; KCNK9 block: inactive; hERG rescue: -12; Kir21 inh: 0.77; KCNK3 confirm: 115*; KCNK3 noninduced: inactive

Results for O=C(CN1CSCC1=O)N1CCN(S(=O)(=O)c2cc(C(F)(F)F)ccc2Cl)CC1 ?
KCNK3 block: inactive

Results for Cc1cc(OCC(=O)N2CCc3ccccc3C2)c(C)cc1Br ?
KCNQ1 act: inactive; KCNK3 block: -8.8*; KCNQ1 inh: inactive; KCNK9 block: inactive; hERG rescue: -4; Kir21 inh: -0.76; KCNK3 confirm: 130*; KCNK3 noninduced: 0.14*

Results for Cn1c(=O)c(/C=C/c2ccc(F)cc2)nc2ccccc21 ?
KCNQ1 act: inactive; KCNK3 block: inactive; KCNQ1 inh: inactive; KCNK9 block: inactive; hERG rescue: -7; Kir21 inh: 0.71

What do the screens show for `CCOc1cc(C(=O)N2CCCN(C)CC2)cc(OCC)c1OCC`?
KCNQ1 act: inactive; KCNK3 block: inactive; KCNQ1 inh: inactive; KCNK9 block: inactive; hERG rescue: -2; Kir21 inh: 3.6

What do the screens show for `N#Cc1sc2nc(-c3cccs3)cc(-c3ccc(Cl)cc3)c2c1N`?
KCNQ1 act: inactive; KCNK3 block: -14*; KCNQ1 inh: inactive; KCNK9 block: -7*; hERG rescue: -11; Kir21 inh: -0.78; KCNK3 confirm: 132*; KCNK3 noninduced: inactive

How did O=[N+]([O-])c1ccc(-c2ccc(/C=N/Nc3nc(N4CCCC4)nc(N4CCCC4)n3)o2)cc1 do in these assays?
KCNQ1 act: inactive; KCNK3 block: -9.8*; KCNQ1 inh: 7*; KCNK9 block: inactive; hERG rescue: -19; Kir21 inh: -0.8; KCNK3 confirm: 141*; KCNK3 noninduced: 0.11*

Results for N=c1n(Cc2ccccc2)c2ccccc2n1CC(O)COc1ccc(Cl)cc1Cl (centres undefined) ?
KCNQ1 act: inactive; KCNK3 block: inactive; KCNQ1 inh: inactive; KCNK9 block: inactive; hERG rescue: -11; Kir21 inh: -4.2

Results for CC(=O)Nc1cccc(NC(=O)CSc2ncc(-c3ccc(Cl)cc3)n2Cc2ccco2)c1 ?
KCNQ1 act: inactive; KCNK3 block: -11*; KCNQ1 inh: 7*; KCNK9 block: inactive; hERG rescue: -27; Kir21 inh: -0.48; KCNK3 confirm: 119*; KCNK3 noninduced: 0.14*

How did COc1ccc(S(=O)(=O)c2c(O)cc(C)c(NS(=O)(=O)c3ccccc3)c2C)cc1 do in these assays?
KCNQ1 act: inactive; KCNK3 block: inactive; KCNQ1 inh: inactive; KCNK9 block: inactive; hERG rescue: -14; Kir21 inh: -0.29

How did O=C(CCSc1nc(-c2ccco2)cc(C(F)(F)F)n1)N1CCCc2ccccc21 do in these assays?
KCNQ1 act: inactive; KCNK3 block: -9.9*; KCNQ1 inh: inactive; KCNK9 block: inactive; hERG rescue: -6; Kir21 inh: -1.5; KCNK3 confirm: 100*; KCNK3 noninduced: inactive

Results for COCCOC(=O)C1=C(C)N=C2SCCC(=O)N2C1/C=C/c1ccccc1 (centres undefined) ?
KCNQ1 act: inactive; KCNK3 block: -13*; KCNQ1 inh: inactive; KCNK9 block: inactive; hERG rescue: -6; Kir21 inh: 0.76; KCNK3 confirm: 105*; KCNK3 noninduced: 0.16*

What do the screens show for `COc1cc(C(C)=O)ccc1COc1ccc(C(=O)OC(C)C(=O)NC(N)=O)cc1OC` (centres undefined)?
KCNQ1 act: inactive; KCNK3 block: inactive; KCNQ1 inh: inactive; KCNK9 block: inactive; hERG rescue: -16; Kir21 inh: 1.8

What do the screens show for `Cc1nn(C)c(C)c1NC(=O)CSc1nc(C2CC2)nc2c1cnn2-c1ccccc1`?
KCNQ1 act: inactive; KCNK3 block: inactive; KCNQ1 inh: inactive; KCNK9 block: inactive; hERG rescue: -16; Kir21 inh: 0.62

Results for COc1cc(OC)cc(C(=O)N[C@H](C(=O)Nc2nc(-c3ccc(F)c(F)c3)cs2)C(C)C)c1 ?
KCNQ1 act: inactive; KCNK3 block: -11*; KCNQ1 inh: inactive; KCNK9 block: inactive; hERG rescue: -6; Kir21 inh: 1.8; KCNK3 confirm: 100*; KCNK3 noninduced: inactive
